Data as given in ChEMBL document CHEMBL1122207, “Antitumor agents. 2. Bisguanylhydrazones of anthracene-9,10-dicarboxaldehydes” (1982).

Tests used:
Type in all cases: functional
Mus musculus [1] = species: Mus musculus; test: Anticancer activity measured as the number of survivors of the total treated mice with P-388 leukemia at 30 days.
Summary of the method: (§1)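 BDF1 or CDF1 mice given 10^6 ascitic P-388 leukemia cells ip, then treated ip on days 1, 5 and 9. Cures are survivors over total treated at 30 days.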

Mus musculus [2] = test: Percent increase in median life span of BDF1 mice with P-388 leukemia at dose 200 mg/kg administered intraperitoneally; conditions: BDF1, P388, ip, route intraperitoneal
Mus musculus [3] = test: Percent increase in median life span of BDF1 mice with B-16 melanoma at dose 12.5 mg/kg administered intraperitoneally; conditions: BDF1, B16, ip, route intraperitoneal
Summary of the method: (§2)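 BDF1 mice were implanted ip with a homogenate from 0.05 g of B-16 melanoma. Ip dosing ran on days 1-9, starting 24 h after implant, in dose-response studies following NCI protocols. The read-out was percent increase in life span (ILS). T/C ≥125% was taken as significant.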

Mus musculus [4] = species: Mus musculus; test: Cures is the number of survivors of the total treated mice (10) with B-16 melanoma, at 60 days.
Summary of the method: (§3)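 BDF1 mice were implanted ip with a homogenate from 0.05 g of B-16 melanoma and dosed ip on days 1-9. Cures are survivors over total at 60 days.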

Mus musculus [5] = test: Percent increase in median life span of BDF1 mice with P-388 leukemia at dose 50 mg/kg administered intraperitoneally; conditions: BDF1, P388, ip, route intraperitoneal
Mus musculus [6] = test: Percent increase in median life span of BDF1 mice with B-16 melanoma administered intraperitoneally; summary of the method: as §2
Mus musculus [7] = test: Percent increase in median life span of BDF1 mice with P-388 leukemia at dose 6.25 mg/kg administered intraperitoneally; conditions: BDF1, P388, ip, route intraperitoneal
Mus musculus [8] = species: Mus musculus; test: Number of survivors of the total treated mice with B-16 melanoma, at 60 days.; summary of the method: as §3
Mus musculus [9] = test: Percent increase in median life span of BDF1 mice with B-16 melanoma at dose 50 mg/kg administered intraperitoneally; conditions: BDF1, B16, ip, route intraperitoneal; summary of the method: as §2
Mus musculus [10] = test: Percent increase in median life span of BDF1 mice with B-16 melanoma at dose 25 mg/kg administered intraperitoneally; conditions: BDF1, B16, ip, route intraperitoneal; summary of the method: as §2
Mus musculus [11] = test: Percent increase in median life span of BDF1 mice with P-388 leukemia at dose 12.5 mg/kg administered intraperitoneally; conditions: BDF1, P388, ip, route intraperitoneal
Mus musculus [12] = test: Percent increase in median life span of BDF1 mice with B-16 melanoma at dose 12 mg/kg administered intraperitoneally; conditions: BDF1, B16, ip, route intraperitoneal; summary of the method: as §2
Mus musculus [13] = test: Percent increase in median life span of BDF1 mice with P-388 leukemia at dose 25 mg/kg administered intraperitoneally; conditions: BDF1, P388, ip, route intraperitoneal
Mus musculus [14] = species: Mus musculus; test: Cures is the number of survivors of the total treated mice (6) with P-388 leukemia, at 30 days.; summary of the method: as §1

| Structure (SMILES) | Cures (Mus musculus [1]) | ILS at 200 mg/kg (Mus musculus [2]) [%] | Cures (Mus musculus [8]) | further results |
| --- | --- | --- | --- | --- |
| O=C(N/N=C/c1c2ccccc2c(/C=N/NC(=O)c2cccnc2)c2ccccc12)c1cccnc1 | 0 | 0 |  |  |
| Cl.Cl.Clc1ccc2c(c1)C(/C=N/NC1=NCCN1)c1ccccc1C2/C=N/NC1=NCCN1 (stereo not drawn) |  |  |  | ILS at 12.5 mg/kg (Mus musculus [3]): 230%; Cures (Mus musculus [4]): 5; ILS at 50 mg/kg (Mus musculus [5]): 100% |
| Cl.Cl.S=C(NCCN1CCCCC1)N/N=C/c1c2ccccc2c(/C=N/NC(=S)NCCN2CCCCC2)c2ccccc12 | 0 |  |  | ILS (Mus musculus [6]): 0%; ILS at 50 mg/kg (Mus musculus [5]): 58% |
| Cc1cc2c(cc1C)C(/C=N/NC1=NCCN1)c1ccccc1C2/C=N/NC1=NCCN1 (stereo not drawn) |  |  |  | ILS at 50 mg/kg (Mus musculus [5]): 73% |
| CN(C)CCCCCCC/N=C(\S)N/N=C/c1c2ccccc2c(/C=N/N/C(S)=N/CCCCCCCN(C)C)c2ccccc12.Cl | 0 |  |  | ILS at 6.25 mg/kg (Mus musculus [7]): 39%; ILS (Mus musculus [6]): 0% |
| C(=N\NC1=NCc2ccccc2CN1)/c1c2ccccc2c(/C=N/NC2=NCc3ccccc3CN2)c2ccccc12 | 0 | 30 |  |  |
| COc1ccc(OC)c2c(/C=N/NC3=NCCN3)c3ccccc3c(/C=N/NC3=NCCN3)c12.Cl.Cl | 0 |  | 0 | ILS at 12.5 mg/kg (Mus musculus [3]): 64%; ILS at 50 mg/kg (Mus musculus [5]): 50% |
| CC1(/C=N/NC2=NCCN2)c2ccccc2C(C)(/C=N/NC2=NCCN2)c2ccccc21 (stereo not drawn) |  | 0 |  | ILS at 50 mg/kg (Mus musculus [9]): 0% |
| C(=C\c1c2ccccc2c(/C=C/C=N/NC2=NCCN2)c2ccccc12)/C=N/NC1=NCCN1.Cl.Cl | 0 | 36 | 0 | ILS at 25 mg/kg (Mus musculus [10]): 46% |
| N=C(N/N=C/c1c2ccccc2c(/C=N/NC(=N)NC2CCc3ccccc32)c2ccccc12)NC1CCc2ccccc21 (stereo not drawn) | 0 | 80 | 0 | ILS at 25 mg/kg (Mus musculus [10]): 62% |
| C(=N\NC1=NCCCCN1)/c1c2ccccc2c(/C=N/NC2=NCCCCN2)c2ccccc12 | 0 |  |  | Cures (Mus musculus [4]): 1; ILS at 12.5 mg/kg (Mus musculus [11]): 90%; ILS at 12 mg/kg (Mus musculus [12]): 173% |
| CN(C)/N=C/c1c2ccccc2c(/C=N/N(C)C)c2ccccc12 | 0 | 0 |  |  |
| Cc1ccc(S(=O)(=O)N/N=C/c2c3ccccc3c(/C=N/NS(=O)(=O)c3ccc(C)cc3)c3ccccc23)cc1 | 0 | 0 |  |  |
| CN/N=C/c1c2ccccc2c(/C=N/NC)c2ccccc12 | 0 | 0 |  |  |
| Cl.Cl.S=C(NCCN1CCOCC1)N/N=C/c1c2ccccc2c(/C=N/NC(=S)NCCN2CCOCC2)c2ccccc12 | 0 |  |  | Cures (Mus musculus [4]): 1; ILS at 50 mg/kg (Mus musculus [5]): 80%; ILS at 12 mg/kg (Mus musculus [12]): 103% |
| CC(C)CN(CC/N=C(\S)N/N=C/c1c2ccccc2c(/C=N/N/C(S)=N/CCN(CC(C)C)CC(C)C)c2ccccc12)CC(C)C.Cl.Cl | 0 |  |  | ILS at 25 mg/kg (Mus musculus [13]): 33% |
| CC(C)/N=C(/N/N=C/c1c2ccccc2c(/C=N/N=C(NC(C)C)NC(C)C)c2ccccc12)NC(C)C | 0 |  | 0 | ILS (Mus musculus [6]): 0%; ILS at 50 mg/kg (Mus musculus [5]): 50% |
| C(=N\Nc1ccccn1)/c1c2ccccc2c(/C=N/Nc2ccccn2)c2ccccc12 | 0 | 0 |  |  |
| CCCCCCCCCCCCCCCC/N=C(\N)N/N=C/c1c2ccccc2c(/C=N/N/C(N)=N/CCCCCCCCCCCCCCCC)c2ccccc12.Cl.Cl | 0 | 0 | 0 | ILS at 50 mg/kg (Mus musculus [9]): 0% |
| Cl.Cl.Cl.Cl.N=C(NCc1ccncc1)N/N=C/c1c2ccccc2c(/C=N/NC(=N)NCc2ccncc2)c2ccccc12 | 0 |  | 0 | ILS at 25 mg/kg (Mus musculus [10]): 78%; ILS at 12.5 mg/kg (Mus musculus [11]): 90% |
| CN(C)CC/N=C/c1c2ccccc2c(/C=N/CCN(C)C)c2ccccc12 | 0 | 0 |  |  |

| Structure (SMILES) | Cures (Mus musculus [1]) | ILS at 200 mg/kg (Mus musculus [2]) [%] | Cures (Mus musculus [8]) | further results |
| --- | --- | --- | --- | --- |
| N=C(N/N=C/c1c2ccccc2c(/C=N/NC(=N)NC2CCCCC2)c2ccccc12)NC1CCCCC1 | 0 |  | 0 | ILS at 50 mg/kg (Mus musculus [5]): 73%; ILS at 12 mg/kg (Mus musculus [12]): 80% |
| Cl.Cl.Clc1cccc2c1C(/C=N/NC1=NCCN1)c1ccccc1C2/C=N/NC1=NCCN1 (stereo not drawn) |  |  |  | ILS at 50 mg/kg (Mus musculus [9]): 153%; Cures (Mus musculus [4]): 3; ILS at 50 mg/kg (Mus musculus [5]): 100% |
| Cl.Cl.N=C(NCc1cccs1)N/N=C/c1c2ccccc2c(/C=N/NC(=N)NCc2cccs2)c2ccccc12 | 0 |  | 0 | ILS at 50 mg/kg (Mus musculus [5]): 90%; ILS at 12 mg/kg (Mus musculus [12]): 75% |
| Cl.Cl.N/C(=N\N=C\c1c2ccccc2c(/C=N/N/C(N)=N/CCO)c2ccccc12)NCCO | 0 |  |  | Cures (Mus musculus [4]): 1; ILS at 25 mg/kg (Mus musculus [13]): 90%; ILS at 12 mg/kg (Mus musculus [12]): 80% |
| CN(C)CC(=O)N/N=C/c1c2ccccc2c(/C=N/NC(=O)CN(C)C)c2ccccc12.Cl.Cl | 0 | 0 |  |  |
| Cl.Cl.Cl.Cl.N=C(NCc1cccnc1)N/N=C/c1c2ccccc2c(/C=N/NC(=N)NCc2cccnc2)c2ccccc12 |  |  | 0 | ILS at 25 mg/kg (Mus musculus [10]): 77%; ILS at 25 mg/kg (Mus musculus [13]): 114%; Cures (Mus musculus [14]): 1 |
| CC1(C)CCC(C)(C)NC(N/N=C/c2c3ccccc3c(/C=N/NC3=NC(C)(C)CCC(C)(C)N3)c3ccccc23)=N1.Cl.Cl | 0 |  |  | ILS at 50 mg/kg (Mus musculus [5]): 0% |
| CSC(=N)N/N=C/c1c2ccccc2c(/C=N/N=C(/N)SC)c2ccccc12 | 0 | 0 |  |  |
| CCCCC1(CCCC)CN=C(N/N=C/c2c3ccccc3c(/C=N/NC3=NCC(CCCC)(CCCC)CN3)c3ccccc23)NC1.Cl.Cl |  |  | 0 | ILS at 50 mg/kg (Mus musculus [9]): 0% |
| NC(=O)N/N=C/c1c2ccccc2c(/C=N/NC(N)=O)c2ccccc12 | 0 | 0 |  |  |
| C(=N\Nc1nc2ccccc2s1)/c1c2ccccc2c(/C=N/Nc2nc3ccccc3s2)c2ccccc12 | 0 | 0 |  |  |
| N=C(NCc1ccccc1)N/N=C/c1c2ccccc2c(/C=N/NC(=N)NCc2ccccc2)c2ccccc12 | 0 |  | 0 | ILS at 25 mg/kg (Mus musculus [13]): 68%; ILS at 12 mg/kg (Mus musculus [12]): 47% |
| C(/CCc1c2ccccc2c(CC/C=N/NC2=NCCN2)c2ccccc12)=N\NC1=NCCN1.Cl.Cl | 0 |  | 0 | ILS at 50 mg/kg (Mus musculus [9]): 0%; ILS at 50 mg/kg (Mus musculus [5]): 30% |
| Cl.Cl.Cl.Cl.N=C(NCc1ccccn1)N/N=C/c1c2ccccc2c(/C=N/NC(=N)NCc2ccccn2)c2ccccc12 | 0 |  | 0 | ILS at 25 mg/kg (Mus musculus [10]): 74%; ILS at 50 mg/kg (Mus musculus [5]): 95% |
| C(=N\NC1=NCCCCC1)/c1c2ccccc2c(/C=N/NC2=NCCCCC2)c2ccccc12.Cl.Cl | 0 |  | 0 | ILS at 25 mg/kg (Mus musculus [13]): 95%; ILS at 12 mg/kg (Mus musculus [12]): 35% |
| CCCO.Clc1cccc2c1C(/C=N/NC1=NCCN1)c1cccc(Cl)c1C2/C=N/NC1=NCCN1 (stereo not drawn) |  | 0 |  | ILS at 50 mg/kg (Mus musculus [9]): 0% |
| CCN(CC)CC/N=C(\S)N/N=C/c1c2ccccc2c(/C=N/N/C(S)=N/CCN(CC)CC)c2ccccc12.Cl.Cl | 0 |  |  | ILS at 6.25 mg/kg (Mus musculus [7]): 95% |
| COc1ccc(OC)c2c1C(/C=N/NC1=NCCN1)c1ccccc1C2/C=N/NC1=NCCN1 (stereo not drawn) |  | 0 |  |  |
| CN1CCN(C)C1=N/N=C/c1c2ccccc2c(/C=N/N=C2N(C)CCN2C)c2ccccc12 | 0 | 0 |  |  |
| CN1CCN(/N=C/c2c3ccccc3c(/C=N/N3CCN(C)CC3)c3ccccc23)CC1.Cl.Cl | 0 | 0 |  |  |
| N/N=C(\S)N/N=C/c1c2ccccc2c(/C=N/N/C(S)=N/N)c2ccccc12 | 0 | 0 |  |  |
